Laboratory results as given in ChEMBL document CHEMBL1151307, “Effects of tannins from Geum japonicum on the catalytic activity of thrombin and factor Xa of blood coagulation cascade” (J Nat Prod, 1998).
The source made the active and inactive calls.

Key:
Prothrombin [1] = molecular target: T1, Prothrombin (Bos taurus, UniProt P00735); assay: Inhibition of bovine thrombin by Lineweaver-Burke plot analysis
Method in brief: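 Bovine plasma thrombin (0.19 NIH units/mL) was run in 0.05 M Tris/0.1 M NaCl, pH 7.5, at 37 °C. It was preincubated with compound for under 2 min, and the reaction was started with S-2238 at 0.6-1.7 mM. Initial rates were taken as p-nitroaniline release at 405 nm. Inhibition type and Ki came from linear-regression Lineweaver-Burk plots.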

Coagulation factor X [2] = molecular target: T2, Coagulation factor X (Homo sapiens, UniProt P00742); assay: Inhibition of human factor 10a
T2 sequence (P00742 41-179 limits assumed): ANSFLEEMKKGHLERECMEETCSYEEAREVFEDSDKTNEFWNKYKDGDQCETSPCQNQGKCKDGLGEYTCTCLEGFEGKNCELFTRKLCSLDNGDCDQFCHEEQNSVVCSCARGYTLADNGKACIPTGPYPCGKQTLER
T2 sequence (P00742 235-488 limits assumed): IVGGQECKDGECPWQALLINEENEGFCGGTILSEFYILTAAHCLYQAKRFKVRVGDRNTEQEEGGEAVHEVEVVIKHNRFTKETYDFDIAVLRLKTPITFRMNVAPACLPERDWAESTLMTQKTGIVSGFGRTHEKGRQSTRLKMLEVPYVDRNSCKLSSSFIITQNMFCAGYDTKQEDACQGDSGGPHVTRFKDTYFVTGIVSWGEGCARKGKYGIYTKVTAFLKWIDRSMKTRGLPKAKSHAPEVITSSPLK
Method in brief: (§1)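 Compound and 0.20 mM S-2222 were mixed in 0.05 M Tris/0.1 M NaCl, pH 8.3. Reaction was started with factor Xa (50 ng/mL) and 4-nitroanilide release was read at 405 nm over 5 min at 37 °C. IC50 is the concentration giving 50% inhibition of initial activity, mean ± SD of three experiments. Ki was determined with S-2222 at 0.04-0.20 mM.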

Prothrombin [3] = molecular target: T1, Prothrombin; assay: Inhibition of bovine thrombin-catalyzed hydrolysis of S-2238
Method in brief: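 Bovine plasma thrombin (0.19 NIH units/mL solution) in 0.05 M Tris with 0.1 M NaCl (pH 7.5) was preincubated with compound for 2 min at 37 °C. S-2238 was added as a 0.66 mM solution to start the reaction. p-Nitroaniline release was followed at 405 nm over 5 min and expressed as % inhibition. IC50 is the concentration that inhibits 50% of initial activity. Mean of three experiments.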

Plasma [4] = assay: Anticoagulant activity in rabbit plasma assessed as activated partial thromboplastin time at 0.25 mM after 2 mins; assay type: functional, Oryctolagus cuniculus
Method in brief: (§2)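 APTT: rabbit plasma with compound (dissolved in 0.05 M Tris buffer) and APTT reagent preincubated 2 min, then clotting started with 25 mM CaCl2. Clotting time was read on a fibrometer at 37 °C. Values are the mean of three separate determinations (mean ± SD, n = 3-5), with clotting >300 s recorded as no clotting.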

Plasma [5] = assay: Anticoagulant activity in rabbit plasma assessed as thrombin time at 0.25 mM after 2 mins; assay type: functional, Oryctolagus cuniculus
Method in brief: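 TT: rabbit plasma, 0.05 M Tris and compound in Tris preincubated 2 min, then bovine thrombin (3-4 NIH units/mL) added. Clotting was timed on a fibrometer at 37 °C. Values are the mean of three determinations (mean ± SD, n = 3-5), with >300 s taken as no clotting.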

Plasma [6] = assay: Anticoagulant activity in rabbit plasma assessed as prothrombin time at 0.25 mM after 2 mins; assay type: functional, Oryctolagus cuniculus
Method in brief: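 PT: 0.05 M Tris/0.1 M NaCl (pH 7.5), compound in Tris and rabbit plasma incubated 2 min at 37 °C. Clotting started with thromboplastin-calcium reagent and timed on a fibrometer. Values are the mean of three determinations (mean ± SD, n = 3-5). Clotting >300 s was taken as no clotting.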

Plasma [7] = assay: Anticoagulant activity in rabbit plasma assessed as prothrombin time at 0.45 mM after 2 mins; assay type: functional, Oryctolagus cuniculus
Method in brief: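 Rabbit plasma incubated 2 min at 37 °C with compound in 0.05 M Tris buffer plus 0.05 M Tris/0.1 M NaCl (pH 7.5); clotting started with thromboplastin-calcium reagent and timed on a fibrometer at 37 °C; clotting time in seconds, cut-off >300 s; average of three separate determinations (mean ± SD, n = 3-5).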

Plasma [8] = assay: Anticoagulant activity in rabbit plasma assessed as activated partial thromboplastin time at 0.5 mM after 2 mins; assay type: functional, Oryctolagus cuniculus
Method in brief: (§3)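 Rabbit plasma with test compound in 0.05 M Tris buffer was incubated with APTT reagent for 2 min at 37 °C. Clotting was started with 25 mM CaCl2 and timed on a fibrometer. Clotting time is in seconds, mean ± SD (n = 3-5), compared with control by Student's t-test. Clotting beyond 300 s was scored as no clotting.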

Coagulation factor X [9] = molecular target: T2, Coagulation factor X; assay: Inhibition of human factor 10a-catalyzed hydrolysis of S-2222; method in brief: as §1
Plasma [10] = assay: Anticoagulant activity in rabbit plasma assessed as thrombin time at 0.5 mM after 2 mins; assay type: functional, Oryctolagus cuniculus
Method in brief: (§4)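 Rabbit plasma, 0.05 M Tris buffer and compound in Tris were preincubated for 2 min at 37 °C. Clotting was started with bovine thrombin (3-4 NIH units/mL) and timed on a fibrometer. Clotting time is in seconds, mean ± SD (n = 3-5), with Student's t-test against control. Clotting beyond 300 s was scored as no clotting.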

Prothrombin [11] = molecular target: T1, Prothrombin; assay: Inhibition of bovine thrombin-catalyzed hydrolysis of fibrinogen
Method in brief: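 Compound at various concentrations was preincubated with thrombin (0.05 NIH units/mL solution) for 3 min at 37 °C. The reaction was started with fibrinogen (2 mg/mL solution). Clot turbidity was read at 405 nm for 5 min and velocities were taken as mOD/min. IC50 is the concentration that inhibits 50% of initial activity. Mean of three experiments.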

Plasma [12] = assay: Anticoagulant activity in rabbit plasma assessed as activated partial thromboplastin time at 0.47 mM after 2 mins; assay type: functional, Oryctolagus cuniculus; method in brief: as §2
Plasma [13] = assay: Anticoagulant activity in rabbit plasma assessed as prothrombin time at 0.5 mM after 2 mins; assay type: functional, Oryctolagus cuniculus
Method in brief: (§5)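 Rabbit plasma was preincubated 2 min at 37 °C with compound dissolved in 0.05 M Tris buffer plus Tris/0.1 M NaCl, pH 7.5. Clotting was triggered with thromboplastin-calcium reagent and read on a fibrometer. Clotting time is in seconds, mean ± SD (n = 3-5), with Student's t-test against control. A cut-off of >300 s was scored as no clotting.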

Prothrombin (Bos taurus) = Prothrombin (Bos taurus) (UniProt P00735); assay: Inhibition of bovine thrombin upto 100 uM
Method in brief: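 Bovine plasma thrombin (0.19 NIH units/mL) in Tris/0.1 M NaCl, pH 7.5, was preincubated 2 min at 37 °C with compound in 0.1% DMSO, which also served as vehicle control. Reaction was started with S-2238 (0.66 mM, as added) and read as the rise in A405 over 5 min. Results are percent inhibition of thrombin activity.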

Plasma [14] = assay: Anticoagulant activity in rabbit plasma assessed as activated partial thromboplastin time at 0.1 mM after 2 mins; assay type: functional, Oryctolagus cuniculus; settings: in the assay text read “1 mM” for “0.1 mM”; method in brief: as §3
Plasma [15] = assay: Anticoagulant activity in rabbit plasma assessed as thrombin time at 0.1 mM after 2 mins; assay type: functional, Oryctolagus cuniculus; settings: in the assay text read “1 mM” for “0.1 mM”; method in brief: as §4
Plasma [16] = assay: Anticoagulant activity in rabbit plasma assessed as prothrombin time at 0.1 mM after 2 mins; assay type: functional, Oryctolagus cuniculus; settings: in the assay text read “1 mM” for “0.1 mM”; method in brief: as §5
[17] = Toxicity in po dosed rat; assay type: organism-based; settings: in vivo
[18] = Toxicity in po dosed mouse; assay type: organism-based; settings: in vivo
Plasma [19] = assay: Anticoagulant activity in rabbit plasma assessed as activated partial thromboplastin time at 0.75 mM after 2 mins; assay type: functional, Oryctolagus cuniculus; method in brief: as §3
Plasma [20] = assay: Anticoagulant activity in rabbit plasma assessed as thrombin time at 0.75 mM after 2 mins; assay type: functional, Oryctolagus cuniculus; method in brief: as §4
Plasma [21] = assay: Anticoagulant activity in rabbit plasma assessed as prothrombin time at 0.75 mM after 2 mins; assay type: functional, Oryctolagus cuniculus; method in brief: as §5

Row | SMILES | Ki (Prothrombin [1]) | Ki (Coagulation factor X [2]) | IC50 (Prothrombin [3]) | APTT (Plasma [4]) | TT (Plasma [5]) | PT (Plasma [6]) | APTT (Plasma [8]) | IC50 (Coagulation factor X [9]) | TT (Plasma [10]) | IC50 (Prothrombin [11]) | PT (Plasma [13]) | Activity (Prothrombin (Bos taurus)) | APTT (Plasma [14]) | TT (Plasma [15]) | PT (Plasma [16]) | further results
1 | O=C(OC[C@H]1O[C@@H](OC(=O)c2cc(O)c(O)c(O)c2)[C@H](OC(=O)c2cc(O)c(O)c(O)c2)[C@@H](OC(=O)c2cc(O)c(O)c(O)c2)[C@@H]1OC(=O)c1cc(O)c(O)c(O)c1)c1cc(O)c(O)c(O)c1 [PENTAGALLOYL GLUCOSE] | 3900 nM | 570 nM | 110 nM | 50.6 s | >300 s | 13.9 s | > 300 s | 170 nM | > 300 s | 50 nM | > 300 s |  |  |  |  | PT (Plasma [7]): >300 s; APTT (Plasma [12]): >300 s
2 | O=C(OC[C@H]1O[C@@H](OC(=O)c2ccccc2)[C@H](OC(=O)c2ccccc2)[C@@H](OC(=O)c2ccccc2)[C@@H]1OC(=O)c1ccccc1)c1ccccc1 |  |  |  |  |  |  |  |  |  |  |  | inactive |  |  |  | 
3 | COc1cc2c(c(OC)c1OC)-c1c(cc(OC)c(OC)c1OC)C(=O)O[C@H]1[C@@H]3OC(=O)c4cc(OC)c(OC)c(OC)c4-c4c(cc(OC)c(OC)c4OC)C(=O)O[C@H]3C(OC)O[C@@H]1COC2=O (stereo not given in full) |  |  |  |  |  |  |  |  |  |  |  | inactive |  |  |  | 
4 | O=C1OC[C@@H](O)[C@H]([C@@H]2OC(=O)c3cc(O)c(O)c(O)c3-c3c(O)c(O)c(O)c4c3C(=O)O[C@H]2[C@@H]4O)OC(=O)c2cc(O)c(O)c(O)c2-c2c1cc(O)c(O)c2O [CASUARIIN] | 980 nM | 450 nM | 280 nM |  |  |  | 72.3 s | 720 nM | 12.3 s | 59 nM | 13.6 s |  | >300 s | >300 s | >300 s | 
5 | O=C1OC[C@H]2OC(O)[C@@H]3OC(=O)c4cc(O)c(O)c(O)c4-c4c(cc(O)c(O)c4O)C(=O)O[C@H]3[C@@H]2OC(=O)c2cc(O)c(O)c(O)c2-c2c1cc(O)c(O)c2O (stereo not given in full) [PEDUNCULAGIN] | 42 nM | 990 nM | 180 nM | 35.3 s | 12.6 s | 10.2 s | 43.7 s | 560 nM | 22.7 s | 150 nM | 13.5 s |  | >300 s | >300 s | >300 s | LD50 [17]: > 100 mg/kg; LD50 [18]: > 100 mg/kg; APTT (Plasma [19]): 60.2 s; TT (Plasma [20]): 33.5 s; PT (Plasma [21]): 15.2 s
